ChEMBL document CHEMBL1133549, “N4-(omega-Aminoalkyl)-1-[(omega-aminoalkyl)amino]-4- acridinecarboxamides: novel, potent, cytotoxic, and DNA-binding agents” (J Med Chem, 2000)

How the values were obtained:
Nucleic Acid [1] = assay: Tested for binding affinity against AT from [poly(dA-dT)]2.; assay type: nucleic-acid assay
In short: (§1)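 Ethidium displacement measured fluorometrically at 20 °C (excitation 546 nm, emission 595 nm). Buffer was 10 mM Na2HPO4, 10 mM NaH2PO4, 1 mM EDTA, pH 7.0, with 1.26 µM ethidium bromide and 1 µM of CT-DNA, [poly(dA-dT)]2 or [poly(dG-dC)]2. Drug was added serially from a ~5 mM DMSO stock. C50 (50% loss of bound-ethidium fluorescence) is the mean of three determinations. Kapp = 1.26/C50 × 10^7.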

SK-OV-3 = assay: The compound was tested for cytotoxic activity against SKOV-3 cell line(human ovarian carcinoma ); assay type: functional, cell-based
In short: (§2)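 Human ovarian carcinoma cells (100–5000) were plated and allowed to adhere overnight. Drug was diluted from DMSO stock into aqueous solution at pH 7.0 and applied continuously for 96 h at 37 °C. Growth was read by SRB protein staining. IC50 is 50% growth inhibition versus drug-free controls, from a representative experiment with 4 replicate wells per concentration and 8 control wells.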

Nucleic Acid [2] = assay: Binding affinity against GC from [poly(dG-dC)]2.; assay type: nucleic-acid assay; in short: as §1
A2780 [3] = assay: The compound was tested for cytotoxic activity against A2780/Cs cell line(human ovarian carcinoma; assay type: functional, cell-based; in short: as §2
HT-29 = assay: The compound was tested for cytotoxic activity against HT-29 cell line(human colon adeno carcinoma); assay type: functional, cell-based
In short: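 HT29 colon adenocarcinoma cells at 2.5×10^4 cells/mL received drug under protracted exposure for 144 h. Assays were run in triplicate.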

CH1 [4] = assay: The compound was tested for cytotoxic activity against CH1 cell line(human ovarian carcinoma ); assay type: functional, cell-based; in short: as §2
A2780 [5] = assay: The compound was tested for cytotoxic activity against A2780 cell line(human ovarian carcinoma ); assay type: functional, cell-based; in short: as §2
Nucleic Acid [6] = assay: Binding affinity against CT-DNA from calf thymus DNA; assay type: nucleic-acid assay; details: Bos taurus; in short: as §1
[7] = (§3) The compound was tested for cytotoxic activity against CH1/Cs cell line(human ovarian carcinoma); assay type: functional, cell-based; in short: as §2
A2780cisR [8] = assay: The compound was tested for cytotoxic activity against A2780cisR cell line(human ovarian carcinoma; assay type: functional, cell-based; in short: as §2
A2780cisR [9] = assay: The compound was tested for cytotoxic activity against A2780cisR cell line(human ovarian carcinoma ); assay type: functional, cell-based; in short: as §2
CH1 [10] = assay: as §3; assay type: functional, cell-based; in short: as §2
A2780cisR [11] = assay: The compound was tested for cytotoxic activity against A2780cisR cell line(human ovarian carcinoma); assay type: functional, cell-based; in short: as §2

K app (Nucleic Acid [1]) [M⁻¹] | K app (Nucleic Acid [2]) [M⁻¹] | K app (Nucleic Acid [6]) [M⁻¹] | Compound | IC50 (SK-OV-3) [nM] | IC50 (A2780 [3]) [nM] | IC50 (HT-29) [nM] | IC50 (CH1 [4]) [nM] | IC50 (A2780 [5]) [nM] | IC50 [7] [nM] | IC50 (A2780cisR [8]) [nM] | IC50 (A2780cisR [9]; Homo sapiens, A2780cisR) [nM] | IC50 (CH1 [10]) [nM] | IC50 (A2780cisR [9]) [nM] | IC50 (A2780cisR [9]; a2780cisr) [nM] | IC50 (A2780cisR [11]) [nM]
2.8e+07 | 2.3e+08 | 1.5e+09 | CN(C)CCNC(=O)c1ccc(NCCN(C)C)c2cc3ccccc3nc12 | 110 | 7 | 7 | 7 | 4.3 | 5 |  |  |  |  |  | 
1.7e+07 | 9.1e+07 | 1.5e+08 | CCN(CC)CCNC(=O)c1ccc(NCCN(CC)CC)c2cc3ccccc3nc12 | 500 |  | 580 | 185 | 415 | 375 | 475 |  |  |  |  | 
 |  |  | CN(C)CCNC(=O)c1ccc(NCCN(C)C)c2cc3cc(N)ccc3nc12 [listing 1 of 3 here] | 155 |  | 700 | 89 | 320 |  |  | 365 | 100 |  |  | 
2.7e+07 | 6.3e+07 | 3.4e+07 | O=C(NCCN1CCCCC1)c1ccc(NCCN2CCCCC2)c2cc3ccccc3nc12 | 140 |  | 440 | 135 | 100 | 110 |  |  |  | 120 |  | 
 |  |  | CN(C)CCNC(=O)c1ccc(NCCN(C)C)c2cc3cc(N)ccc3nc12 [listing 2 of 3 here] | 155 |  | 700 | 89 | 320 |  |  |  | 100 | 365 |  | 
2.8e+08 | 4.1e+08 | 1.4e+09 | CN(C)CCNC(=O)c1ccc(NCCN(C)C)c2cc3cc(N)ccc3nc12 [listing 3 of 3 here] |  |  |  |  |  |  |  |  |  |  |  | 
1.4e+06 | 1e+06 | 1.1e+06 | CN(C)CCNC(=O)c1cccc2cc3ccccc3nc12 | 980 |  | 990 | 480 | 510 | 530 |  |  |  | 570 |  | 
4.5e+07 | 3e+08 | 9.9e+07 | CN(C)CCNC(=O)c1ccc(NCCNCCO)c2cc3ccccc3nc12 | 240 |  | 100 | 52 | 85 | 46 |  |  |  | 91 |  | 
 |  |  | CISPLATIN |  |  |  |  |  |  |  |  |  |  | 3400 | 
 |  |  | CN(C)CCCNC(=O)c1ccc(NCCCN(C)C)c2cc3ccccc3nc12 [listing 1 of 2 here] | 660 |  | 710 | 860 | 1950 |  |  | 1250 | 530 |  |  | 
1.4e+07 | 5.9e+07 | 1.9e+07 | COc1ccc2nc3c(C(=O)NCCN(C)C)ccc(NCCN(C)C)c3cc2c1 | 60 |  | 560 | 50 | 96 | 44 |  |  |  |  |  | 125
 |  |  | CN(C)CCNC(=O)c1ccc(Cl)c2cc3ccccc3nc12 | 3300 |  | 790 | 1750 | 2050 | 1900 |  |  |  | 2040 |  | 
2.2e+07 | 5.6e+07 | 8.5e+07 | NCCNC(=O)c1ccc(NCCN)c2cc3ccccc3nc12 | 12000 |  | 6940 | 1200 | 12000 | 1550 |  |  |  | 3150 |  | 
 |  |  | COc1cccc2c1C(=O)c1c(O)c3c(c(O)c1C2=O)C[C@@](O)(C(=O)CO)C[C@@H]3O[C@H]1C[C@H](N)[C@H](O)[C@H](C)O1 [DOXORUBICIN] |  |  |  |  |  |  |  | 17 | 450 |  |  | 
 |  | 3.7e+07 | CN(C)CCNC(=O)c1ccc(NCCN(C)C)c2c(=O)c3ccccc3[nH]c12 | 400 |  | 94 | 20 | 15 |  |  |  |  |  |  | 
 |  |  | CN(C)CCCNC(=O)c1ccc(NCCCN(C)C)c2cc3ccccc3nc12 [listing 2 of 2 here] | 660 | 1250 | 710 | 860 | 1950 | 530 |  |  |  |  |  | 
5e+06 | 3e+06 | 4.4e+06 | O=C(NCCN1CCOCC1)c1ccc(NCCN2CCOCC2)c2cc3ccccc3nc12 | 3200 |  | 2700 | 1850 | 2300 | 2150 |  |  |  | 2500 |  | 
3.1e+07 | 1e+08 | 2.9e+08 | CN(C)CCNC(=O)c1ccc(NCCN(C)C)c2cc3cc(O)ccc3nc12 | 900 |  | 850 | 150 | 110 | 200 |  |  |  | 190 |  | 
